Cl transport mod = KCC2 cotransporter modulators, thallium flux, primary screen, cell-based, HEK293 KCC2, FluoZin-2 fluorescence, MLSMR | KCC2 cells, thallium flux FluoZin-2 fluorescence | B-score of Tl+ flux slope (higher = more flux/activation; lower = inhibition) at 10 µM | AID 1456, 2008 | Solute carrier family 12 member 5 (Homo sapiens), Q9H2X9 | 2.2% of 190,000 active;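 active = thallium flux slope and its plate-corrected score both differing from the plate sample mean at a set confidence after two filtering rounds, in either direction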;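 note: slope of fluorescence scaled to starting intensity during 10 to 20 s after thallium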
KCNQ1 act = potentiators or activators of KCNQ1 channel, primary screen, cell-based, thallium flux, high-throughput; 0.35% of 310,000 active; B-score at 10 µM; CHO-K1 KCNQ1, thallium flux FluxOR fluorescence; active compounds read high; AID 2648, 2010;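 active = fluorescence ratio B-score, a plate-corrected score, at least three library SD, with initial intensity B-score within 5 SD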
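System: CHO-K1 cells stably expressing KCNQ1 / Medium: assay buffer for compound exposure, DMSO matched across wells / Reagent: thallium- and potassium-containing depolarizing buffer / Compound: one concentration, matched DMSO / Incubation: 20 min compound pretreatment at room temperature / Measured by: kinetic FluxOR fluorescence, 10 s baseline plus 110 s post-stimulus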
hERG rescue = hERG rescue from dofetilide block, primary screen, cell-based, CHO-hERG, FluxOR thallium flux, dofetilide IC70; AID 1511, 2009; dofetilide IC70 present; activation (rescue from dofetilide block), less the hit threshold, % at 10 µM; Voltage-gated inwardly rectifying potassium channel KCNH2 (Homo sapiens), Q12809; 0.51% of 310,000 active;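 active = activation above the mean of controls blocked by dofetilide plus 5 SD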;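 note: thallium influx through hERG after potassium depolarization seen as dye fluorescence rise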
KCNQ1 inh = inhibitors of human KCNQ1 channel, primary screen, cell-based, thallium flux, high-throughput; CHO-K1 KCNQ1, FluxOR thallium flux fluorescence; active compounds read high; B-score at 10 µM; 1.3% of 310,000 active; AID 2642, 2010;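 active = compounds whose thallium flux B-score, printed positive for inhibition, exceeds three library SD while starting fluorescence stays within three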;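 note: channel opened by potassium depolarization with thallium stimulus after 20 min compound exposure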
KCNK9 inh = KCNK9 potassium channel inhibitors, primary screen, HEK293 cells, thallium flux. 1.2% of 310,000 active. AID 488922, 2010. B-score at 10 µM. Potassium channel subfamily K member 9 (Homo sapiens), Q9NPC2. FluxOR thallium flux fluorescence; active compounds read low;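 active = ratio B-score over 3 SD below the library mean, with starting fluorescence within 5 SD of its mean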;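 note: negative B-score means less thallium flux so channel inhibition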
KCNK3 inh = human KCNK3 channel inhibitors, primary screen, CHO cells, FluxOR thallium flux, B-score; Potassium channel subfamily K member 3 (Homo sapiens), O14649; FluxOR fluorescence; active compounds read low; B-score at 10 µM; 0.84% of 340,000 active; AID 602410, 2012;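 active = B-score under library mean minus 4 SD, starting fluorescence ratio at most library mean plus 5 SD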;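 note: more negative B-score means stronger inhibition of thallium flux through KCNK3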
KCNQ1 block val = KCNQ1 potassium channel inhibitors, confirmation, cell-based, Tl flux, duplicate; shares compounds with KCNQ1 inh; KCNQ1 cell line, FluxOR thallium flux fluorescence; inhibition, % at 10 µM; 93% of 1,600 active;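 active = primary screen active, with duplicate mean exceeding buffer control mean plus 3 SD of buffer wells, cut at about 28% in these data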
CHO KCNQ1 ctr = thallium flux effects in parental CHO cells, counter-screen for KCNQ1 inhibitor project, cell-based, Tl flux; shares compounds with KCNQ1 inh; parental CHO-K1, FluxOR thallium flux fluorescence ratio; active compounds read low; zero means no signal rise above baseline; fluorescence ratio (Tl flux) at 10 µM; 21% of 1,600 active;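 active = mean of duplicate thallium-flux fluorescence ratios in parental host cells more than 5 SD below the buffer control mean, cut at about 0.38 in these data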;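 note: ratio is peak minus minimum fluorescence divided by baseline fluorescence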
KCNQ1 APC inh = KCNQ1 channel inhibitors, confirmation, orthogonal assay, cell-based, automated electrophysiology; shares compounds with KCNQ1 inh; KCNQ1-CHO cells, automated patch clamp current; calls only at 10 µM; 20% of 490 active;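 active = KCNQ1 current drop exceeding 3 SD of negative control wells, seen in both duplicate runs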;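 note: steady state current during a 2 s step from -80 to +40 mV; negative values mean current inhibition and positive values mean potentiation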
KCNQ2 inh = KCNQ2 channel inhibition, selectivity assay for KCNQ1 inhibitor project, cell-based; shares compounds with KCNQ1 inh; 71% of 1,600 active; AID 651746, 2012; inhibition, % at 10 µM; KCNQ2 cells, FluxOR thallium flux fluorescence;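 active = mean percent inhibition of the KCNQ2 thallium signal more than 5 SD above the buffer-only control wells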;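 note: KCNQ2 expressed in CHO cells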
KCNQ1 KCNE1 spec = KCNQ1/KCNE1 channel inhibition, selectivity assay for KCNQ1 inhibitor project, CHO-K1 cells, thallium flux, FluxOR; inhibition, % at 10 µM; 77% of 1,600 active; shares compounds with KCNQ1 inh; FluxOR thallium flux fluorescence; AID 652147, 2013;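 active = mean percent inhibition of duplicate wells above the buffer-only control mean plus 3 SD of those controls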
Target sequence (P51787 whole entry, looked up): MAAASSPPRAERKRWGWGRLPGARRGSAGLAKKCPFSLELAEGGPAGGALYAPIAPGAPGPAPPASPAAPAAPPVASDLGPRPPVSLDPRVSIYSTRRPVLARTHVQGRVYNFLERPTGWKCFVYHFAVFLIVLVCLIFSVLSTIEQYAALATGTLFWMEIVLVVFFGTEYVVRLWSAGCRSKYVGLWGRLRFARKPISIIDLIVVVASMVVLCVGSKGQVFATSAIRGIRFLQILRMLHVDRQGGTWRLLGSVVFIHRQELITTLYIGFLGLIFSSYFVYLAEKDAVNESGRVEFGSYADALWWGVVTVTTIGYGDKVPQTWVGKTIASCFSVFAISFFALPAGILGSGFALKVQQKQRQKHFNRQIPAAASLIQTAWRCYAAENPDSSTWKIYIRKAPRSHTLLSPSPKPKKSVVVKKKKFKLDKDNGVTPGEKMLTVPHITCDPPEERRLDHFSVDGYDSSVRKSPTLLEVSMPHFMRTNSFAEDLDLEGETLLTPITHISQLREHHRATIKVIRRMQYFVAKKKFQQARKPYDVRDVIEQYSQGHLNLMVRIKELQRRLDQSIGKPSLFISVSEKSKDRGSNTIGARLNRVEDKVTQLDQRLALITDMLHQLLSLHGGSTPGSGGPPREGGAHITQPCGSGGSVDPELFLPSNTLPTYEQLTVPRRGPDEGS
Of the large screens only hits and unclear results are named; the others gave an inactive call (follow-up assays come after a bar, where shown). A selection: hits, their analogues and other compounds. The true share with any hit is near 4.1%.

CC1C(=O)N2CCCc3cc(NC(=O)C(=O)NCCc4c[nH]c5ccccc45)cc1c32 (stereo not drawn)	KCNQ1 inh 10 (no result: Cl transport mod) | KCNQ1 block val 26 | CHO KCNQ1 ctr inactive | KCNQ2 inh 87% | KCNQ1 KCNE1 spec 57%
Cc1ccc(C)c(CN2CCC(CNC(=O)Nc3ccc(F)c(Cl)c3)CC2)c1	KCNQ1 inh 7 (no result: Cl transport mod) | KCNQ1 block val 58 | CHO KCNQ1 ctr inactive | KCNQ2 inh inactive | KCNQ1 KCNE1 spec 42%
CCN(CC)c1ccc(C(=O)OCC(=O)Nc2ccccc2-c2ccccc2)cc1	KCNQ1 inh 12 | KCNQ1 block val 108 | CHO KCNQ1 ctr inactive | KCNQ1 APC inh inactive | KCNQ2 inh 96% | KCNQ1 KCNE1 spec 161%
CCOc1cc(/C=N/NC(=O)c2cc3c(ccc4ccccc43)o2)ccc1O	none (no result: Cl transport mod)
CCCCN(CC)CCCNC(=O)c1cn(C)c(=O)c2c1c1ccccc1n2C	none (no result: Cl transport mod)
CCOc1ccccc1N(CC(=O)Nc1ccc(S(=O)(=O)N2CCCC2)cc1)S(C)(=O)=O	none (no result: Cl transport mod)
CCOC(=O)c1[nH]cnc1C(=O)N1CCN(C(=O)OC(C)(C)C)CC1	none (no result: Cl transport mod, KCNQ1 act, hERG rescue, KCNQ1 inh, KCNK9 inh)
COc1ccc(-c2c(C)nn3c(N4CCCCCC4)cc(C)nc23)cc1OC	none (no result: Cl transport mod)
O=C(Nc1ccc(CN2CCCCC2)cc1)c1c(F)c(F)c(F)c(F)c1F	KCNQ1 inh 6 | KCNQ1 block val 74 | CHO KCNQ1 ctr inactive | KCNQ2 inh inactive | KCNQ1 KCNE1 spec 44%
CCn1cc(Br)c(C(=O)Nc2ccc(Cl)c(Cl)c2)n1	none
Cc1cc(C)cc(NS(=O)(=O)c2ccc3[nH]c(=O)ccc3c2)c1	none (no result: Cl transport mod)
Cc1cc(C(=O)NC2CCCc3c2cnn3-c2cccc(C)c2C)n(C)n1 (stereo not drawn)	KCNQ1 inh 16 (no result: Cl transport mod) | KCNQ1 block val 84 | CHO KCNQ1 ctr inactive | KCNQ2 inh 60% | KCNQ1 KCNE1 spec 46%
CN(C)C1=NC[C@H](Cc2ccccc2)N1CC1CCC(C(C)(C)C)CC1 (stereo partly drawn)	KCNQ1 inh 7 (no result: Cl transport mod) | KCNQ1 block val 98 | CHO KCNQ1 ctr inactive | KCNQ2 inh 111% | KCNQ1 KCNE1 spec 70%
CCCCN(c1nc2ccccc2nc1Cl)S(=O)(=O)c1ccc(C)cc1	KCNQ1 inh 11 (no result: Cl transport mod) | KCNQ1 block val 107 | CHO KCNQ1 ctr 0.36 | KCNQ2 inh 118% | KCNQ1 KCNE1 spec 144%
CCc1ccc(CNC(=O)c2cc3c(C)nc4ccccc4c3o2)cc1	KCNQ1 inh 8 | KCNQ1 block val 140 | CHO KCNQ1 ctr 0.25 | KCNQ2 inh 113% | KCNQ1 KCNE1 spec active
CCOC(=O)C1CCN(CCCSc2ccccc2)CC1	none (no result: Cl transport mod)
CCSc1nnc(NC(=O)CSc2nccn2-c2cc(C)cc(C)c2)s1	none (no result: KCNK3 inh)
O=C(CNCC1CCCCC1)Nc1ccccc1N1CCCCC1	none
O=C(COC(=O)C1CC1)NCCc1ccccc1	none (no result: Cl transport mod, KCNQ1 act, hERG rescue, KCNQ1 inh, KCNK9 inh)
Cc1ccc(S(=O)(=O)N(Cc2ccccc2)Cc2ccco2)cc1	KCNQ1 inh 7 | KCNQ1 block val 96 | CHO KCNQ1 ctr inactive | KCNQ1 APC inh inactive | KCNQ2 inh 93% | KCNQ1 KCNE1 spec 40%
O=S(=O)(c1c(F)cccc1F)N(CCc1ccc(F)cc1)C[C@@H](O)COCc1ccccc1	none (no result: Cl transport mod, KCNQ1 act, hERG rescue, KCNQ1 inh, KCNK9 inh)
Cc1ccc(Sc2ccc(S(=O)(=O)Nc3ccc(C(=O)O)cc3)cc2)cc1C	none (no result: Cl transport mod, KCNQ1 act, hERG rescue, KCNQ1 inh, KCNK9 inh)
COc1ccc2[nH]c3c(c2c1)CCN1C(=O)C(CC(=O)NCCCN(C)C)C[C@H](C(=O)N2CCCCC2)[C@@]31C (stereo partly drawn)	none (no result: Cl transport mod, KCNQ1 act, hERG rescue, KCNQ1 inh, KCNK9 inh)
O=C(Nc1cc(Cl)ccc1O)C1CC(c2ccccc2O)=NO1 (stereo not drawn)	none (no result: Cl transport mod)
CCC(C)NC(=O)CCc1c(C)nc2nc(-c3cc(OC)cc(OC)c3)nn2c1C (stereo not drawn)	KCNQ1 inh 8 | KCNQ1 block val active | CHO KCNQ1 ctr inactive | KCNQ1 APC inh inactive | KCNQ2 inh inactive | KCNQ1 KCNE1 spec inactive
CC(C)(C)CN1CCN(Cc2nc(-c3ccc(F)cc3)cs2)CC1CCO (stereo not drawn)	KCNQ1 inh 6 (no result: Cl transport mod) | KCNQ1 block val 70 | CHO KCNQ1 ctr inactive | KCNQ2 inh 74% | KCNQ1 KCNE1 spec 64%
COc1cc(/C=C/c2nc(-c3ccccc3O)n[nH]2)cc(OC)c1OC	KCNQ1 inh 6 | KCNQ1 block val 116.0 | CHO KCNQ1 ctr inactive | KCNQ2 inh 113.0% | KCNQ1 KCNE1 spec 190.0%
Cc1ccccc1OCC(=O)Nc1ccccc1C(=O)NC1CC1	KCNQ1 inh 10 (no result: Cl transport mod) | KCNQ1 block val 92 | CHO KCNQ1 ctr inactive | KCNQ1 APC inh inactive | KCNQ2 inh 123% | KCNQ1 KCNE1 spec 128%
COc1ccc(C(=O)NCCSCc2cccc(Cl)c2)cc1OC	none (no result: Cl transport mod)
O=C1C=C(c2ccc(Br)c3ccccc23)C[C@@H](c2ccc3c(c2)OCO3)C1	none (no result: Cl transport mod, KCNQ1 act, hERG rescue, KCNQ1 inh, KCNK9 inh)
COc1ccc(N2CCN(CC(=O)c3c(C)n(C)c4ccc(OC)cc34)CC2)cc1	none
CC(=O)OC1CCC(OC(C)=O)c2c1n([O-])c(C)c(C)[n+]2=O (stereo not drawn)	none
